Reference: ChEMBL document CHEMBL4041461, “Discovery of 6,7-dihydro-3H-pyrano[4,3-c]isoxazol-3-ones as a new class of pathogen specific anti-leptospiral agents” (Eur J Med Chem, 2017)
Converted amounts (≈) assume the structure as drawn. The source made the active and inactive calls. The rule behind the calls is not given here.

Columns and labels:
[1] = Antibacterial activity against Leptospira interrogans serovar Javanica Poi after 2 hrs by micro dilution assay; format: functional
[2] = tested on: Leptospira interrogans serovar Autumnalis; assay: Antibacterial activity against Leptospira interrogans serovar Autumnalis N2 at 500 ug/mL after 2 hrs by micro dilution assay; format: functional
In short: (§1)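 Preliminary screen by broth microdilution against L. interrogans serovar Autumnalis strain N2, each compound at 500, 250, 125, 62.5 and 31.25 µg/mL. Growth at each concentration was scored as resistance (R) or inhibition (I), and the MIC was taken from these scores. Triplicates.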

[3] = Antibacterial activity against Leptospira interrogans serovar Grippotyphosa Moskva V after 2 hrs by micro dilution assay; format: functional
[4] = Antibacterial activity against Leptospira interrogans serovar Pyrogenes Salinem after 2 hrs by micro dilution assay; format: functional
[5] = tested on: Leptospira interrogans serovar Autumnalis; assay: Antibacterial activity against Leptospira interrogans serovar Autumnalis N2 at 62.5 ug/mL after 2 hrs by micro dilution assay; format: functional; in short: as §1
[6] = Antibacterial activity against Leptospira interrogans serovar Australis Ballico after 2 hrs by micro dilution assay; format: functional
[7] = Antibacterial activity against Leptospira interrogans serovar Pomona after 2 hrs by micro dilution assay; format: functional
[8] = tested on: Leptospira interrogans serovar Autumnalis; assay: Antibacterial activity against Leptospira interrogans serovar Autumnalis N2 at 250 ug/mL after 2 hrs by micro dilution assay; format: functional; in short: as §1
[9] = tested on: Leptospira interrogans serovar Autumnalis; assay: Antibacterial activity against Leptospira interrogans serovar Autumnalis N2 at 31.25 ug/mL after 2 hrs by micro dilution assay; format: functional; in short: as §1
[10] = Antibacterial activity against Leptospira interrogans serovar Bataviae Swart after 2 hrs by micro dilution assay; format: functional
[11] = Antibacterial activity against Leptospira interrogans serovar Canicola Hond Utrecht IV after 2 hrs by micro dilution assay; format: functional
[12] = Antibacterial activity against Leptospira interrogans serovar Ballum Mus 127 after 2 hrs by micro dilution assay; format: functional; conditions: Mus 127, 2 h
[13] = tested on: Leptospira interrogans serovar Autumnalis; assay: Antibacterial activity against Leptospira interrogans serovar Autumnalis N2 at 125 ug/mL after 2 hrs by micro dilution assay; format: functional; in short: as §1
[14] = Antibacterial activity against Leptospira interrogans serovar Icterohaemorrhagiae RGA after 2 hrs by micro dilution assay; format: functional
[15] = (§2) Antibacterial activity against Leptospira interrogans serovar Semaranga after 2 hrs by micro dilution assay; format: functional
[16] = Antibacterial activity against Leptospira interrogans serovar Hebdomadis after 2 hrs by micro dilution assay; format: functional
[17] = Antibacterial activity against Leptospira interrogans serovar Autumnalis N2 after 2 hrs by micro dilution assay; format: functional; conditions: N2, 2 h
[18] = Antibacterial activity against Leptospira interrogans serovar Hardjo Hardjoprajitno after 2 hrs by micro dilution assay; format: functional
THP-1 [19] = assay: Induction of cell death in human THP1 cells upto 25 ug/mL after 12 hrs by propidium iodide staining based confocal laser scanning microscopic method; conditions: thp-1, 12 h
In short: (§3)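 THP-1 cells were exposed for 12 h to a range of concentrations, then stained with propidium iodide. PI-positive apoptotic and necrotic cells were counted manually and expressed as a percentage. Controls were untreated cells and tert-butylhydroperoxide. Mean ± SD of triplicates.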

Leptospira interrogans [20] = assay: Inhibition of Leptospira rRNA gene amplification assessed as thresholod cycle by SYBR Green dye-based RT-qPCR method (reference value: 11.3)
THP-1 [21] = assay: Cytotoxicity against human THP1 cells assessed as cell growth inhibition upto 25 ug/mL after 24 hrs by MTT assay; format: cell-based; conditions: thp-1, 24 h
[22] = Antibacterial activity against Leptospira interrogans serovar Canicola PAI-1 infected cyclophosphamide-treated BALB/c mouse assessed as mouse survival at 20 mg/kg, ip administered once daily for 3 days; format: functional; conditions: PAI-1, ip, 72 h
In short: (§4)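 Cyclophosphamide-treated (Cy-)BALB/c mice were challenged with pathogenic Leptospira Canicola. They were dosed once daily for 3 days at 5, 10 or 20 mg/kg. Controls were untreated mice and doxycycline at 5 mg/kg once daily. Survival was recorded to the end of the study period. Kidneys were checked by 16S qPCR and by re-isolation in EMJH semi-solid medium.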

THP-1 [23] = assay: Induction of cell death in human THP1 cells at >= 75 ug/mL after 12 hrs by propidium iodide staining based confocal laser scanning microscopic method; conditions: thp-1, 12 h; in short: as §3
THP-1 [24] = assay: Cytotoxicity against human THP1 cells assessed as cell growth inhibition at >=75 ug/mL after 24 hrs by MTT assay; format: cell-based; conditions: thp-1, 24 h
[25] = tested on: Leptospira interrogans serovar Canicola; assay: Antibacterial activity against Leptospira interrogans serovar Canicola PAI-1 infected cyclophosphamide-treated BALB/c mouse assessed as inhibition of bacterial renal colonization at 20 mg/kg,ip by RT-qPCR analysis; format: functional, organism-based
In short: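 Cyclophosphamide-treated BALB/c mice were infected with pathogenic serovar Canicola, then dosed once daily for 3 days at 5, 10 or 20 mg/kg. Controls were untreated mice and doxycycline at 5 mg/kg once daily. Leptospiral load in kidney tissue was measured by qPCR for renal colonization.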

Leptospira interrogans [26] = assay: as §2; format: functional
[27] = (§5) Antibacterial activity against Leptospira interrogans serovar Canicola PAI-1 infected cyclophosphamide-treated BALB/c mouse assessed as mouse survival at 5 mg/kg, ip administered once daily for 3 days; format: functional; conditions: PAI-1, ip, 72 h; in short: as §4
[28] = tested on: Leptospira interrogans serovar Canicola; assay: Antibacterial activity against Leptospira interrogans serovar Canicola PAI-1 infected cyclophosphamide-treated BALB/c mouse assessed as inhibition of bacterial renal colonization at 20 mg/kg,ip using EMJH semi solid medium; format: functional, organism-based
In short: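 Kidneys came from infected cyclophosphamide-treated BALB/c mice dosed once daily for 3 days, including at 20 mg/kg, alongside untreated infected controls. Leptospires were re-isolated by culturing kidney material in semi-solid EMJH medium.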

THP-1 [29] = assay: Induction of cell death in human THP1 cells at 0.5 mM after 12 hrs by propidium iodide staining based confocal laser scanning microscopic method; conditions: thp-1, 12 h, 500 µM
In short: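 THP-1 cells were treated for 12 h and then stained with propidium iodide. Apoptotic and necrotic cells were counted manually and expressed as a percentage. Untreated cells and tert-butylhydroperoxide served as controls. Data are mean ± SD of triplicates.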

[30] = tested on: Leptospira interrogans serovar Canicola; assay: as §5; format: functional; in short: as §4

For `CC1(C)CC2=NOC(=O)C2=C(c2cccc3ccccc23)O1`, the MIC [1] was 500 µg/mL (≈ 1700 µM), the Activity [2] was “Active” and the MIC [3] was 250 µg/mL (≈ 852 µM). For the same molecule, the MIC [4] was 500 µg/mL (≈ 1700 µM), the Activity [5] was “inactive” and the MIC [6] was 125 µg/mL (≈ 426 µM). For the same molecule, the MIC [7] was 500 µg/mL (≈ 1700 µM), the Activity [8] was “Active” and the Activity [9] was “inactive”. The MIC [10] was 125 µg/mL (≈ 426 µM), the MIC [11] was 250 µg/mL (≈ 852 µM) and the MIC [12] was 125 µg/mL (≈ 426 µM). The Activity [13] was “inactive”, the MIC [14] was 250 µg/mL (≈ 852 µM) and the MIC [15] was 500 µg/mL (≈ 1700 µM). It also gave an MIC [16] of 250 µg/mL (≈ 852 µM), an MIC [17] of 250 µg/mL (≈ 852 µM) and an MIC [18] of 500 µg/mL (≈ 1700 µM).

In the case of `CC1(C)CC2=NOC(=O)C2=C(c2ccccc2Cl)O1`, the Activity [2] is reported as “inactive”, the Activity [5] is reported as “inactive” and the Activity [8] is reported as “inactive”. The Activity [9] was “inactive” and the Activity [13] was “inactive”.

For `CC1(C)CC2=NOC(=O)C2=C(c2cccs2)O1`, the MIC [1] was 250 µg/mL (≈ 1000 µM), the Activity (THP-1 [19]) was “Non-Toxic” and the Activity (Leptospira interrogans [20]) was 18.5. For the same molecule, the Activity [2] was “Active”, the MIC [3] was 250 µg/mL (≈ 1000 µM) and the Activity (THP-1 [21]) was “Non-Toxic”. The MIC [4] was 125 µg/mL (≈ 501 µM), the survival at 20 mg/kg [22] was 95% and the Activity [5] was “inactive”. The MIC [6] was 250 µg/mL (≈ 1000 µM), the MIC [7] was 250 µg/mL (≈ 1000 µM) and the Activity (THP-1 [23]) was “Toxic”. The Activity [8] was “Active”, the Activity [9] was “inactive” and the MIC [10] was 250 µg/mL (≈ 1000 µM). The MIC [11] was 62.5 µg/mL (≈ 251 µM), the MIC [12] was 250 µg/mL (≈ 1000 µM) and the Activity (THP-1 [24]) was “Toxic”. For the same molecule, the inhibition [25] was “Active”, the Activity [13] was “inactive” and the MIC [14] was 250 µg/mL (≈ 1000 µM). For the same molecule, the MIC (Leptospira interrogans [26]) was “inactive”, the MIC [16] was 250 µg/mL (≈ 1000 µM) and the MIC [17] was 250 µg/mL (≈ 1000 µM). For the same molecule, the survival at 5 mg/kg [27] was 20%, the MIC [18] was 250 µg/mL (≈ 1000 µM) and the inhibition [28] was “Active”.

With `COc1cc(OC)c2c(O)c3c(cc2c1)OC(C)C(C)C3=O` (stereo not drawn) the Activity [2] was “inactive”, the Activity [5] was “inactive” and the Activity [8] was “inactive”. The Activity [9] was “inactive” and the Activity [13] was “inactive”.

With `CC1(C)CC2=NOC(=O)C2=C(c2ccc(Cl)cc2)O1` the MIC [1] was 250 µg/mL (≈ 900 µM), the Activity [2] was “Active” and the MIC [3] was 250 µg/mL (≈ 900 µM). For the same molecule, the MIC [4] was 250 µg/mL (≈ 900 µM), the Activity [5] was “inactive” and the MIC [6] was 125 µg/mL (≈ 450 µM). For the same molecule, the MIC [7] was 250 µg/mL (≈ 900 µM), the Activity [8] was “Active” and the Activity [9] was “inactive”. It also gave an MIC [10] of 250 µg/mL (≈ 900 µM), an MIC [11] of 125 µg/mL (≈ 450 µM) and an MIC [12] of 250 µg/mL (≈ 900 µM). The Activity [13] was “inactive”, the MIC [14] was 250 µg/mL (≈ 900 µM) and the MIC (Leptospira interrogans [26]) was “inactive”. It also gave an MIC [16] of 250 µg/mL (≈ 900 µM), an MIC [17] of 250 µg/mL (≈ 900 µM) and an MIC [18] of 250 µg/mL (≈ 900 µM).

With `CC(C)(C)OO` [TERT-BUTYL HYDROPEROXIDE] the Activity (THP-1 [29]) was “Toxic”.

In the case of `CC1CC(=O)c2c(cc3ccccc3c2O)O1` (stereo not drawn), the Activity [2] is reported as “Active”, the Activity [5] is reported as “inactive” and the Activity [8] is reported as “Active”. For the same molecule, the Activity [9] was “inactive” and the Activity [13] was “inactive”.

For `CC1(C)CC(=O)c2c(cc3ccccc3c2O)O1`, the Activity [2] was “Active”, the Activity [5] was “inactive” and the Activity [8] was “inactive”. For the same molecule, the Activity [9] was “inactive” and the Activity [13] was “inactive”.

For `C[C@H]1c2cccc(O)c2C(=O)C2=C(O)[C@]3(O)C(=O)C(C(N)=O)=C(O)[C@@H](N(C)C)[C@@H]3[C@@H](O)[C@@H]21.O` [DOXYCYCLINE], the MIC [1] was 200 µg/mL, the Activity [2] was “Active” and the MIC [3] was 200 µg/mL. For the same molecule, the MIC [4] was 200 µg/mL, the Activity [5] was “inactive” and the MIC [6] was 200 µg/mL. The MIC [7] was 100 µg/mL, the Activity [8] was “Active” and the Activity [9] was “inactive”. The MIC [10] was 100 µg/mL, the MIC [11] was 200 µg/mL and the MIC [12] was 100 µg/mL. For the same molecule, the Activity [13] was “inactive”, the MIC [14] was 200 µg/mL and the MIC [15] was 100 µg/mL. The MIC [16] was 200 µg/mL, the MIC [17] was 200 µg/mL and the Activity [30] was “Active”. For the same molecule, the MIC [18] was 100 µg/mL.
